IC50, inhibition and inhibition in vivo data for 18 compounds are collected here from ChEMBL document CHEMBL3621067, “Antihyperlipidemic morpholine derivatives with antioxidant activity: An investigation of the aromatic substitution” (Bioorg Med Chem, 2015).

Structures are written as SMILES. Some results are limits rather than exact numbers.

As usually defined, the IC50 is the point on the concentration scale where inhibition reaches its midpoint. The inhibition is how much of the control response was suppressed. For orientation: inhibition in vivo means the change of the read-out against control, counted positive when it falls.

One test relates to Liver. The test is described as follows: Antioxidant activity in rat heat-inactivated rat hepatic microsomes assessed as inhibition of TBAR level incubated for 45 mins by spectrophotometry. The settings on record: 0.75 h. The format is functional. Put shortly: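 Heat-inactivated liver microsomes from untreated rats (2.5 mg protein/mL, 4 mM fatty acid residues) with 0.2 mM ascorbic acid in Tris–HCl/KCl (50/150 mM, pH 7.4); compounds in DMSO, 10 μM to 1 mM. Incubated at 37 °C for 45 min; TBAR read at 535 against 600 nm. Run in duplicate; IC50 is the mean concentration giving 50% inhibition of control peroxidation.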

Test [1] has as its target T1, Squalene synthase (Rattus norvegicus) (UniProt Q02769).
T1 sequence (whole entry): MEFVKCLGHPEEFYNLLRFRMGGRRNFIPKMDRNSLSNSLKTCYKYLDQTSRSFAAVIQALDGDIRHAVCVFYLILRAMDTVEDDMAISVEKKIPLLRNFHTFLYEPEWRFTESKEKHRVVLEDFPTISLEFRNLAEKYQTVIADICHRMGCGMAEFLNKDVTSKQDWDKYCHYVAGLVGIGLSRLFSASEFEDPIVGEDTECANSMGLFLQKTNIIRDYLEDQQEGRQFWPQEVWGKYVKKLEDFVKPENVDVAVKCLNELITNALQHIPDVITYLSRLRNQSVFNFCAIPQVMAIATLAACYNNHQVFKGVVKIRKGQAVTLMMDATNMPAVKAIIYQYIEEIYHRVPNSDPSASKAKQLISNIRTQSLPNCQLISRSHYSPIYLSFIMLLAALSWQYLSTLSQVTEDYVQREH
The test is described as follows: Inhibition of squalene synthase in rat liver microsomes assessed as reduction in conversion of [3H]farnesyl pyrophosphate to squalene at 10 uM […] by liquid scintillation counting method. (Microsomes from liver hold many membrane-bound enzymes, among them those of drug oxidation.)

Test [2] has as its system Rattus norvegicus. The test is described as follows: Antihyperlipidemic activity in Triton WR1339-induced hyperlipidemic rat assessed as reduction in plasma total cholesterol at 56 umol/kg, ip dosed 1 hr after Triton WR1339 challenge and measured 24 hrs post dose relative to control. The format is functional. The gist of the method: (§1)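 Rats given Triton WR1339 to induce acute hyperlipidemia, established 24 h later; compounds given ip at 56 μmol/kg. Animals held at 22 °C on a 12 h light/dark cycle with free chow and water. Plasma lipids measured in duplicate; values are the mean of 8–10 rats per compound, expressed as % decrease versus hyperlipidemic controls; significance by Student's test.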

Test [3] relates to Rattus norvegicus. The test is described as follows: Antihypercholesterolemic activity in Triton WR1339-induced hyperlipidemic rat assessed as reduction in plasma LDL-C level at 56 umol/kg, ip dosed 1 hr after Triton WR1339 challenge and measured 24 hrs post dose relative to control. It is filed as functional. The gist of the method:
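Rats, housed at 22 °C on a 12 h light/dark cycle with free chow and water, given Triton WR1339 to induce acute hyperlipidemia (established 24 h later). Compound given ip at 56 μmol/kg. Plasma LDL measured in duplicate and expressed as % decrease versus hyperlipidemic controls; mean of 8–10 rats per compound.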

The test system of test [4] is Rattus norvegicus. The test is described as follows: Antihyperlipidemic activity in Triton WR1339-induced hyperlipidemic rat assessed as reduction in plasma triglyceride level at 56 umol/kg, ip dosed 1 hr after Triton WR1339 challenge and measured 24 hrs post dose relative to control. It is filed as functional. The gist of the method:
as §1

Another test has as its target T2, Squalene synthase (Rattus norvegicus, UniProt Q02769).
T2 sequence (Q02769 whole entry): T1 sequence (whole entry)
The test is described as follows: Inhibition of squalene synthase in rat liver microsomes assessed as reduction in conversion of [3H]farnesyl pyrophosphate to squalene incubated for 30 mins by liquid scintillation counting.

Test [5] deals with T1, Squalene synthase (Rattus norvegicus). The test is described as follows: Inhibition of squalene synthase in rat liver microsomes assessed as reduction in conversion of [3H]farnesyl pyrophosphate to squalene at 50 uM incubated for 30 mins by liquid scintillation counting. Put shortly: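 Rat liver microsomes (18 μg protein/mL) in 50 mM phosphate, pH 7.4, with 10 mM MgCl2 and 0.5 mM NADPH; compounds in ethanol. Preincubated 10 min at 37 °C, then started with [3H]FPP (0.5 μM, 0.27 Ci/mmol) for 10 min at 37 °C. Stopped with 15% ethanolic KOH, heated 65 °C for 30 min, extracted into petroleum ether, and squalene counted by scintillation. Run in duplicate.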

Regarding `CN1CC(O)(c2ccc(C3CCCCC3)cc2)OC2CCCCC21` (stereo unspecified), the IC50 in the test with Liver is 180 µM; on Squalene synthase it was 42 µM. Besides, in test [1], the inhibition was found to be 18%. Also, the inhibition in vivo at 56 µmol/kg with Rattus norvegicus [2] was determined as 51%; in the test with Rattus norvegicus [3], 23%; with Rattus norvegicus [4], 20%.
For the compound `OC1(c2ccc(-c3nccs3)cc2)CN2CCCCC2CO1` (stereo unspecified), the IC50 with Liver came out at 1000 µM. Besides, the inhibition in test [5] amounted to 35%. Moreover, the values for the inhibition in vivo at 56 µmol/kg in the test on Rattus norvegicus [2] and in the test on Rattus norvegicus [4] were 21% and 58%, respectively.
Take `CN1CCOC(O)(c2ccc(-c3ccc([N+](=O)[O-])cc3)cc2)C1` (stereo unspecified): in the test with Liver, the IC50 amounted to 73 µM. The inhibition in test [1] amounted to 29%. The inhibition in vivo at 56 µmol/kg in the test on Rattus norvegicus [2] was 41%; with Rattus norvegicus [4], 44%.
With `CN1CCOC(O)(c2ccc3c(ccc4ccccc43)c2)C1` (stereo unspecified), the values for the half-maximal inhibitory concentration (IC50) in the test with Liver and on Squalene synthase were 174 µM and 8.8 µM, respectively. Further, in test [1], the inhibition was 48%. The values for the inhibition in vivo at 56 µmol/kg in the test with Rattus norvegicus [2], in the test with Rattus norvegicus [3] and in the test on Rattus norvegicus [4] were 58%, 52% and 69%, respectively.
Regarding `CN1CC(O)(c2ccc(-c3ccc(O)cc3)cc2)OC2CCCCC21` (stereo unspecified), in the test on Liver, the IC50 amounted to 135 µM. In addition, in test [1], the inhibition is 61%. The results for the inhibition in vivo at 56 µmol/kg in the test with Rattus norvegicus [2] and with Rattus norvegicus [4] were 54% and 48%, respectively.
Turning to `OC1(c2ccc3c(ccc4ccccc43)c2)CN2CCCCC2CO1` (stereo unspecified), the half-inhibitory concentration (IC50) in the test on Liver came to 198 µM; at Squalene synthase, 0.7 µM. In addition, the inhibition in test [1] amounted to 87%. The inhibition in vivo at 56 µmol/kg came to 40% with Rattus norvegicus [2], 53% in the test with Rattus norvegicus [3] and 66% with Rattus norvegicus [4].
As for `CN1CCOC(O)(c2ccc(-c3ccc(C(C)(C)C)cc3)cc2)C1` (stereo unspecified), the IC50 in the test on Liver turned out to be 91 µM. Also, the inhibition in test [1] was determined as 61%. For the same compound, the values for the inhibition in vivo at 56 µmol/kg in the test with Rattus norvegicus [2] and with Rattus norvegicus [4] were 45% and 47%, respectively.
`CN1CC(O)(c2ccc(-c3ccc([N+](=O)[O-])cc3)cc2)OC2CCCCC21` (stereo unspecified): the IC50 in the test on Liver was found to be 57 µM. Moreover, the inhibition in vivo at 56 µmol/kg in the test with Rattus norvegicus [2] amounted to 62%; in the test on Rattus norvegicus [4], 20%.
For `Oc1ccc(-c2ccc(C3(O)CN4CCCCC4CO3)cc2)cc1` (stereo unspecified), the IC50 in the test with Liver came out at 134 µM. In addition, the inhibition in test [1] was 7%. For the same compound, the inhibition in vivo at 56 µmol/kg in the test with Rattus norvegicus [2] stood at 40%; with Rattus norvegicus [4], 43%.
For `O=[N+]([O-])c1ccc(-c2ccc(C3(O)CN4CCCCC4CO3)cc2)cc1` (stereo unspecified), in that order: 539 µM, 43%, 59% and 31%.
For the compound `CN1CC(O)(c2ccc3c(ccc4ccccc43)c2)OC2CCCCC21` (stereo unspecified), the IC50 is 191 µM with Liver and 5.5 µM on Squalene synthase. Also, in test [1], the inhibition came out at 76%. For the same compound, the inhibition in vivo at 56 µmol/kg in the test on Rattus norvegicus [2] was 49%; with Rattus norvegicus [3], 20%; in the test on Rattus norvegicus [4], 59%.
For the compound `OC1(c2ccc(C3CCCCC3)cc2)CN2CCCCC2CO1` (stereo unspecified), the IC50 with Liver worked out at 700 µM; at Squalene synthase, 80 µM. Moreover, in test [1], the inhibition amounted to 9%. Besides, the inhibition in vivo at 56 µmol/kg amounted to 80% in the test with Rattus norvegicus [2], 62% in the test on Rattus norvegicus [3] and 70% in the test on Rattus norvegicus [4].
`CCC(C)(C)C(=O)O[C@H]1C[C@@H](C)C=C2C=C[C@H](C)[C@H](CC[C@@H]3C[C@@H](O)CC(=O)O3)[C@H]21` [SIMVASTATIN]: the inhibition in vivo at 56 µmol/kg was found to be 75% in the test with Rattus norvegicus [2], 70% in the test with Rattus norvegicus [3] and 0% with Rattus norvegicus [4].
Consider `CN1CCOC(O)(c2ccc(C3CCCCC3)cc2)C1` (stereo unspecified), for which the IC50 with Liver was 190 µM; on Squalene synthase, over 100 µM. Further, the inhibition in test [1] was found to be 0%. Further, the inhibition in vivo at 56 µmol/kg in the test with Rattus norvegicus [2] stood at 44%; in the test on Rattus norvegicus [3], 36%; in the test on Rattus norvegicus [4], 34%.
Turning to `CN1CCOC(O)(c2ccc(-c3nccs3)cc2)C1` (stereo unspecified), the inhibition in test [5] worked out at 30%.
As to `CN1CC(O)(c2ccc(-c3ccc(C(C)(C)C)cc3)cc2)OC2CCCCC21` (stereo unspecified), the IC50 in the test on Liver worked out at 214 µM. For the same compound, in test [1], the inhibition was 67%. In addition, the figures for the inhibition in vivo at 56 µmol/kg in the test on Rattus norvegicus [2] and in the test with Rattus norvegicus [4] were 17% and 15%, respectively.
For `CN1CC(O)(c2ccc(-c3nccs3)cc2)OC2CCCCC21` (stereo unspecified), the inhibition in test [5] was 29%.
Consider `CC(C)(C)c1ccc(-c2ccc(C3(O)CN4CCCCC4CO3)cc2)cc1` (stereo unspecified), for which the IC50 in the test with Liver worked out at 410 µM. The inhibition in test [1] stood at 40%. The inhibition in vivo at 56 µmol/kg in the test on Rattus norvegicus [2] is 64%; in the test on Rattus norvegicus [4], 59%.
